Among the data in ChEMBL document CHEMBL1123457, “Effect of methoxy substitution on the adrenergic activity of three structurally related alpha 2-adrenoreceptor antagonists” (J Med Chem, 1986) are Potency, pA2 and pD2 values, retold here.

For experiment [1], the target named is T1, Adrenergic receptor alpha-1 (Rattus norvegicus) (UniProt P15823+P23944+P43140). Kind of experiment: Antagonist potency towards alpha-1 adrenergic receptor in the rat isolated anococcygeus with reference to pA2 idazoxan (postjunctional).
In experiment [2] the test system is Adrenergic receptor alpha-1 (Mus musculus). Kind of experiment: Agonist potency towards alpha-1 adrenergic receptor in the mouse isolated electrically stimulated vas deferens with reference to phenylephrine (postjunctional).
Experiment [3] concerns the target T2, Alpha-2 adrenergic receptor (Mus musculus) (UniProt P30545+Q01338+Q01337). Kind of experiment: Agonist potency towards alpha-2 adrenergic receptor in the mouse isolated electrically stimulated vas deferens with reference to clonidine (prejunctional). Format: functional, tissue-based. In a few lines:
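Mouse vas deferens from adult male MFI mice (>30 g), 0.5 g initial tension, in magnesium-free Krebs at 30 °C, gassed 95% O2/5% CO2. Field stimulation at 0.1 Hz with 3-ms pulses; voltage of 100-140 V set to give about 100 mg twitch, recorded isometrically. Repeated cumulative concentration-response curves to clonidine were run until ID50 values were consistent.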

Experiment [4] addresses T2, Alpha-2 adrenergic receptor (Mus musculus). Kind of experiment: Antagonist potency towards alpha-2 adrenergic receptor in the mouse isolated electrically stimulated vas deferens with reference to idazoxan (prejunctional). Format: functional, tissue-based. Put shortly:
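Mouse vas deferens (adult male MFI mice, >30 g) under 0.5 g tension in magnesium-free Krebs, 30 °C, 95% O2/5% CO2. Field stimulation at 0.1 Hz, 3-ms pulses, 100-140 V giving about 100 mg twitch, isometric recording. Twitches were inhibited by 110 nM clonidine in the Krebs.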

Experiment [5] deals with Adrenergic receptor alpha-1 (Rattus norvegicus). Kind of experiment: Antagonist potency towards alpha-1 adrenergic receptor in the rat isolated anococcygeus with reference to pA2 idazoxan (postjunctional).
Experiment [6] has as its target T3, Adrenergic receptor alpha-2 (Rattus norvegicus, UniProt P22086+P19328+P22909).
T3 sequence (P22086 whole entry): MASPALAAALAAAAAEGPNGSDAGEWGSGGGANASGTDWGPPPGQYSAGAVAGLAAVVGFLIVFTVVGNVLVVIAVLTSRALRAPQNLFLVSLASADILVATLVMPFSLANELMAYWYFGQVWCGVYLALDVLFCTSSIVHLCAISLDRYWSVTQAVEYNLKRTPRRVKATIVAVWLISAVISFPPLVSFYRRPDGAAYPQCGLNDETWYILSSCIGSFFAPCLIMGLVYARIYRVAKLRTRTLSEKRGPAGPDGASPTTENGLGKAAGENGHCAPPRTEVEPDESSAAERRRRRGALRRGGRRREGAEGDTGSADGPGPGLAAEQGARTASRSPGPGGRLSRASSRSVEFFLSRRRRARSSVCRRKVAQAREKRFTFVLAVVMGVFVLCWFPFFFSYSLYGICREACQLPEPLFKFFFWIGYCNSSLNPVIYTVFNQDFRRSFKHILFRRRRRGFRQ
T3 sequence (P19328 whole entry): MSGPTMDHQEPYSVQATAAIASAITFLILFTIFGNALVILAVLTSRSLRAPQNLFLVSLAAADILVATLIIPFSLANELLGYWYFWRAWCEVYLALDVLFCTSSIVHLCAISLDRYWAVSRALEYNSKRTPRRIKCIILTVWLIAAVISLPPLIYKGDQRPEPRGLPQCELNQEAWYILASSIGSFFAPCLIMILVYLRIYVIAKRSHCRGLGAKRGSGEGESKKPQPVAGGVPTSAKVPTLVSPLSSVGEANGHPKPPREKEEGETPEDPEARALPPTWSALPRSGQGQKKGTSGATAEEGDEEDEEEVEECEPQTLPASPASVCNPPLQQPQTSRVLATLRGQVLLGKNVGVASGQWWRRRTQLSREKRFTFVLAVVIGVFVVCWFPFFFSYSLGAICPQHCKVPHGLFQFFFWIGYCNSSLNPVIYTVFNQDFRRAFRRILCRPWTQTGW
T3 sequence (P22909 whole entry): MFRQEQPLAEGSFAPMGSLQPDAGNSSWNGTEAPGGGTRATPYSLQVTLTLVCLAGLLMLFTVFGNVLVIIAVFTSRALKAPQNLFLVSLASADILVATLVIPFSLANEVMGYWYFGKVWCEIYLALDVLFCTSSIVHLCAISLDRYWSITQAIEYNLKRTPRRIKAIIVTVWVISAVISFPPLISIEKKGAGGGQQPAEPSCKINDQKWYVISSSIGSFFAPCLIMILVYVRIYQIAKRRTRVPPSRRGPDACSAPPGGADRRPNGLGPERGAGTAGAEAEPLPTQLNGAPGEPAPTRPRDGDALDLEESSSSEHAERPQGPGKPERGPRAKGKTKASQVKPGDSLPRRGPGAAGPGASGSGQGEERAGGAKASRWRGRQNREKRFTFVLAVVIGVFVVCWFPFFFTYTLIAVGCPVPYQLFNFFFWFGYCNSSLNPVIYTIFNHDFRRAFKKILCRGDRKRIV
Nature of the experiment: Antagonist potency towards alpha-2 adrenergic receptor in the rat electrically stimulated vas deferens with reference to P-aminoclonidine. Format: functional, tissue-based.

In experiment [7] the test system is Adrenergic receptor alpha-1 (Rattus norvegicus). Nature of the experiment: Agonist potency towards alpha-1 adrenergic receptor in the rat isolated anococcygeus with reference to phenylephrine (postjunctional).
The target in experiment [8] is T4, Adrenergic receptor alpha-1 (Rattus norvegicus, UniProt P15823+P23944+P43140).
T4 sequence (P15823 whole entry): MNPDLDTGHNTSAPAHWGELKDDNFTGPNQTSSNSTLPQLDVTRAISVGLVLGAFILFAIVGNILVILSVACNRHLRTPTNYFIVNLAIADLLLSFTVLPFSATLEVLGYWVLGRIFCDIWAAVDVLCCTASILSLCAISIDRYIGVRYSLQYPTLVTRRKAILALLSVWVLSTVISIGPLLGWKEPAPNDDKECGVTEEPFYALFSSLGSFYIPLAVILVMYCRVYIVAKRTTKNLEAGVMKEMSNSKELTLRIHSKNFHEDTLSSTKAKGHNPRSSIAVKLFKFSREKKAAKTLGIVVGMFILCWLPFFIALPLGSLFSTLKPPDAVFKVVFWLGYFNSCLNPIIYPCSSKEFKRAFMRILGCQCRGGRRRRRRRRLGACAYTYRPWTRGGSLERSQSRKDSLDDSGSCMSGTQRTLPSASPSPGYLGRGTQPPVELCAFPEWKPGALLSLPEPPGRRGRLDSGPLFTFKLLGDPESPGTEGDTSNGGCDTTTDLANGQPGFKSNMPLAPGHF
T4 sequence (P23944 whole entry): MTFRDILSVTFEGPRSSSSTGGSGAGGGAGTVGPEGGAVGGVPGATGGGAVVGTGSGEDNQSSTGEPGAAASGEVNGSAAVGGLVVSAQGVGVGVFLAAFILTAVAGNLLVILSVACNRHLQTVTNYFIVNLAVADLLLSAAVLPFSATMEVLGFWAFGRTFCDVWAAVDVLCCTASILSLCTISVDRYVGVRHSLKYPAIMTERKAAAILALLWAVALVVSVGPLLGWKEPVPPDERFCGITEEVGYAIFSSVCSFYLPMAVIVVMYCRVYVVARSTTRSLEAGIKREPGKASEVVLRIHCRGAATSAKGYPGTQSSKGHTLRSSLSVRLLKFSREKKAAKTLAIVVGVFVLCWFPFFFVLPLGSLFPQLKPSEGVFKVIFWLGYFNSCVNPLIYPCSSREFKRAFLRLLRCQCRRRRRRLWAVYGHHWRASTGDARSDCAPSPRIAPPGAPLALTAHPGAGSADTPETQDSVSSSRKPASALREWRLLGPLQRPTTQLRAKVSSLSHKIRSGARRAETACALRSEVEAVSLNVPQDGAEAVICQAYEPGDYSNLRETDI
T4 sequence (P43140 whole entry): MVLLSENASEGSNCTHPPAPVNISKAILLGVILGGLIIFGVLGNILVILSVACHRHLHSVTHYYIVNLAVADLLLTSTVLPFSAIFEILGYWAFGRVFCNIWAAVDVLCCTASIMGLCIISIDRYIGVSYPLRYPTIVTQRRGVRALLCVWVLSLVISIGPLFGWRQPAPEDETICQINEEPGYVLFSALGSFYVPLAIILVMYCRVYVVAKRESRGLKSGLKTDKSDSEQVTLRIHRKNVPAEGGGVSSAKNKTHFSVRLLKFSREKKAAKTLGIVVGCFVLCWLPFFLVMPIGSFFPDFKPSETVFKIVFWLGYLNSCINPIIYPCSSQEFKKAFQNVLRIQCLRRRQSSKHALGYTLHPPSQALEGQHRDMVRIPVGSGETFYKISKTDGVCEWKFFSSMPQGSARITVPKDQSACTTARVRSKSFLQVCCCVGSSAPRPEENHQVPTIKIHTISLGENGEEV
Kind of experiment: Antagonist potency towards alpha-1 adrenergic receptor in the rat electrically stimulated vas deferens with reference to phenylephrine. Type of experiment: functional, tissue-based.

In experiment [9] the target is T1, Adrenergic receptor alpha-1 (Rattus norvegicus). Kind of experiment: Antagonist potency towards alpha-1 adrenergic receptor in the rat isolated electrically stimulated vas deferens with reference to pA2 idazoxan (postjunctional). Type of experiment: functional, tissue-based.
Experiment [10] shares this target. Kind of experiment: Agonist potency towards alpha-1 adrenergic receptor in the rat isolated electrically stimulated vas deferens with reference to phenylephrine (postjunctional). Format: functional, tissue-based. In a few lines: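 Vas deferens in Krebs solution (NaCl 118 mM, KCl 4.7 mM, CaCl2 2.5 mM, KH2PO4 1.2 mM, MgSO4 0.6 mM, NaHCO3 25 mM, dextrose 11.1 mM), gassed with 95% O2/5% CO2, at 30 °C. Intramural nerves stimulated with 3-ms rectangular pulses, 40 V, 0.1 Hz. Contractions recorded isometrically.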

Experiment [11] is filed under the species Rattus norvegicus. Nature of the experiment: Agonist potency of phenylephrine in rat isolated anococcygeus muscle. Type of experiment: functional, Muscle tissue.

As a reminder, the pA2 is a measure of antagonist potency on a negative log scale. A low value points to a weaker antagonist.

Turning to `CCN(CC)CC1(OC)COc2ccccc2O1` (configuration not stated), the Potency in experiment [1] was under 0.012; in experiment [2], 0; in experiment [3], 0; in experiment [4], 0.0037.

Consider `COC1(CN2CCCCC2)COc2ccccc2O1` (configuration not stated), for which the Potency in experiment [5] was under 0.012; in experiment [7] it was 0; in [3], 0; in experiment [4] it was 0.00065. The pA2 in experiment [6] is on record as 5.19; in [8] it was under 4.48.

For the compound `CCN(CC)CC1COc2ccccc2O1` (configuration not stated), the Potency is 0.52 in [1], 0 in experiment [2], 0 in experiment [3] and 0.033 in experiment [4].

In turn, `c1ccc2c(c1)OCC(CN1CCCCC1)O2` (configuration not stated) [PIPEROXAN] came in with a pA2 in [6] of 7.54. The Potency in [9] is 4.8; in experiment [3], 0; in experiment [4], 0.29; in experiment [10] it was 0.

With `Clc1ccc(OCC2=NCCN2)cc1Cl`, the Potency in experiment [3] is under 0.0008; in experiment [4], 0.018; in experiment [10], 0.16.

In the case of `c1ccc2c(c1)OCC(C1=NCCN1)O2` (configuration not stated), the Potency in [9] is 1; in [3], 0; in experiment [4], 1; in experiment [10], 0.

As for `COC(Oc1ccc(Cl)c(Cl)c1)C1=NCCN1` (configuration not stated), the Potency in experiment [1] was 0.063; in experiment [2], 0; in [3], 0; in experiment [4], 0.0021.

On to `COC1(C2=NCCN2)COc2ccccc2O1` (configuration not stated), for which the pA2 in experiment [6] is recorded as 9.92; in experiment [8], 7.43. Also, the Potency was found to be 8.3 in experiment [9], 0 in experiment [3], 11.3 in experiment [4] and 0 in experiment [10].

Turning to `CNC[C@H](O)c1cccc(O)c1` [PHENYLEPHRINE], the pD2 in experiment [11] was found to be 6.54.
